Consider 23 compounds from ChEMBL document CHEMBL3608303, “Discovery of novel potent and selective ligands for 5-HT2A receptor with quinazoline scaffold” (Bioorg Med Chem Lett, 2015).

One may read the inhibition as the relative decrease from the control value, in per cent. Usually Ki stands for the equilibrium dissociation constant of an inhibitor or competing ligand from its target. Broadly, the IC50 is the concentration that gives 50% inhibition.

The target in one test is D(2) dopamine receptor (Homo sapiens, UniProt P14416). In words: Displacement of [3H]-spiperone from dopamine D2 receptor (unknown origin) expressed in HEK293 cell membranes incubated for 15 mins by liquid scintillation spectrometry.
Chain of D(2) dopamine receptor (P14416 whole entry): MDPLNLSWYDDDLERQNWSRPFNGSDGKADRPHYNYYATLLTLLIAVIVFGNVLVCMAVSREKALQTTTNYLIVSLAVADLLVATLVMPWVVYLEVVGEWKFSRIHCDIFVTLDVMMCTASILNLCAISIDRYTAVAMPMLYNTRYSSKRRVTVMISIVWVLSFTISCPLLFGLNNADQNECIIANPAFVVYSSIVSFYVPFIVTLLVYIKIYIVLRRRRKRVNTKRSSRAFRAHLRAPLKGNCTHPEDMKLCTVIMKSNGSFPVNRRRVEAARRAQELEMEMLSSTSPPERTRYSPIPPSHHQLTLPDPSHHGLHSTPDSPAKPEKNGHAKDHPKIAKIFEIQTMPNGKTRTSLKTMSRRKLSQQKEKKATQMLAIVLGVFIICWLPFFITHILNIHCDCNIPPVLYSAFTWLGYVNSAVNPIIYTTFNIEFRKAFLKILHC
Test [1] deals with T1, D(1A) dopamine receptor (Homo sapiens, UniProt P21728). As to the kind of experiment: Displacement of [3H]-SCH-23390 from dopamine D1 receptor (unknown origin) expressed in HEK293 cell membranes incubated for 15 mins by liquid scintillation spectrometry. (Displacement assays read how much labelled ligand stays bound in the presence of the test substance.)
T1 sequence (P21728 whole entry): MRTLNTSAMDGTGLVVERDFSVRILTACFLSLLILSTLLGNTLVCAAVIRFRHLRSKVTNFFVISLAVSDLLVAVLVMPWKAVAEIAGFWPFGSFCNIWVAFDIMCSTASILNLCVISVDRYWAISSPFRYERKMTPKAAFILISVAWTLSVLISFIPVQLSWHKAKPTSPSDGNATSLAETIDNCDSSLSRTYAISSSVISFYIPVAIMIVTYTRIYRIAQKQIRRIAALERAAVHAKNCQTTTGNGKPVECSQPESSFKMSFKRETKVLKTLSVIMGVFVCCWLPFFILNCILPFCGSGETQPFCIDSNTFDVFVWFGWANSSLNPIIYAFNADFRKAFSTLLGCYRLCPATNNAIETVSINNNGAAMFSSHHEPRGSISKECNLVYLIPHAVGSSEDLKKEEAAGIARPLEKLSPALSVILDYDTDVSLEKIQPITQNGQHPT
Test [2] has as its target T2, 5-hydroxytryptamine receptor 2A (Homo sapiens, UniProt P28223). In words: Displacement of [3H]ketanserin hydrochloride from 5-HT2A receptor (unknown origin) expressed in HEK293 cell membranes incubated for 15 mins by liquid scintillation spectrometry relative to control. Also on record: concentration or dose not given beside the values. The essentials:
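[3H]-Ketanserin displacement at 5-HT2A, first run as percent displacement of radioligand by a 10 μM test concentration.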

The target of test [3] is T2, 5-hydroxytryptamine receptor 2A. In words: Displacement of [3H]ketanserin hydrochloride from 5-HT2A receptor (unknown origin) expressed in HEK293 cell membranes incubated for 15 mins by liquid scintillation spectrometry.
Test [4] addresses T3, 5-hydroxytryptamine receptor 1A (Homo sapiens) (UniProt P08908).
T3 sequence (whole entry): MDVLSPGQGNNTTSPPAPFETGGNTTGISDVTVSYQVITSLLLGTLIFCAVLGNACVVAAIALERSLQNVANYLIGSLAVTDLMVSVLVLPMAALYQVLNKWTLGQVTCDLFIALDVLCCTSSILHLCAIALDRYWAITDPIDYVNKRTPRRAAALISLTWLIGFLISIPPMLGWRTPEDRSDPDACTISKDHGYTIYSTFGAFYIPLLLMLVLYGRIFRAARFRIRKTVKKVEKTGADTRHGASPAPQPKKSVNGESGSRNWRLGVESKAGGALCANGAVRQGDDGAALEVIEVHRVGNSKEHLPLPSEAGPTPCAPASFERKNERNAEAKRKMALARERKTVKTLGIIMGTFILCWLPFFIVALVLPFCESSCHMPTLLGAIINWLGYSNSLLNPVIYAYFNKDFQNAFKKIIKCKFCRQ
In words: (§1) Displacement of [3H]-8-OH-DPAT from 5-HT1A receptor (unknown origin) expressed in HEK293 cell membranes incubated for 15 mins by liquid scintillation spectrometry. Also on record: concentration or dose not given beside the values.

The next test concerns the target D(3) dopamine receptor (Homo sapiens, UniProt P35462). As to the kind of experiment: Displacement of [3H]-spiperone from dopamine D3 receptor (unknown origin) expressed in HEK293 cell membranes incubated for 15 mins by liquid scintillation spectrometry. Also on record: concentration or dose not given beside the values.
In test [5] the target is T4, 5-hydroxytryptamine receptor 1A (Homo sapiens, UniProt P08908).
T4 sequence (P08908 whole entry): T3 sequence (whole entry)
The description is as §1.

The target in test [6] is T1, D(1A) dopamine receptor. The following applies: hek293.
The target of test [7] is T2, 5-hydroxytryptamine receptor 2A. In words: Agonist activity at 5-HT2A receptor (unknown origin) expressed in HEK293 cell membranes assessed as induction of [35S]-GTPgammaS binding incubated for 30 mins by liquid scintillation counting method. It is filed as functional. (In general: GTPγS resists hydrolysis and so accumulates on activated G proteins.)
The target is the same in test [8]. It counts as functional, cell-based, HEK293.

T2 sequence (P28223 whole entry): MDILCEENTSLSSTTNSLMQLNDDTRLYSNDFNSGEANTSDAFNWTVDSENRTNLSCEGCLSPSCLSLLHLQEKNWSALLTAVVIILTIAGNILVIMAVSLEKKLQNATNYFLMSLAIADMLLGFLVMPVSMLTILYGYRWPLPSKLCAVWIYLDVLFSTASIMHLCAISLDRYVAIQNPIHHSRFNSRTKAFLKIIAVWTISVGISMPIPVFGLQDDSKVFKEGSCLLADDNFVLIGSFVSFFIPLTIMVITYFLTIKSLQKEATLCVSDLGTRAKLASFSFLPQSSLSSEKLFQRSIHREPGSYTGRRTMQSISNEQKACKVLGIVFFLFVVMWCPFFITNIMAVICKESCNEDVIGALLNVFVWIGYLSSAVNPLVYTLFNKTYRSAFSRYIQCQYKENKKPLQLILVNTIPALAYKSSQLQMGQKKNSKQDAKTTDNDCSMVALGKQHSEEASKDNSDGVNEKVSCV
Chain of D(3) dopamine receptor (P35462 whole entry): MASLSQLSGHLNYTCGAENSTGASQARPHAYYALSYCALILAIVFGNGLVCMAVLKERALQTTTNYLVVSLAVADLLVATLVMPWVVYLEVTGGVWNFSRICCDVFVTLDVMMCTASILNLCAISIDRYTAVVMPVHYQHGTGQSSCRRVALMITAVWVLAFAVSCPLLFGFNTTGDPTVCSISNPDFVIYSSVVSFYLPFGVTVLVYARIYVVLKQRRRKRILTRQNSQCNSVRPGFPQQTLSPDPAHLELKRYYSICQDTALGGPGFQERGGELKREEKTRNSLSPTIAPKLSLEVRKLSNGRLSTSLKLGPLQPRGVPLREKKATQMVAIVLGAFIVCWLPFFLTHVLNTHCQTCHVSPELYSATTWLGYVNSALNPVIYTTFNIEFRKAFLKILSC

On to `CC(C)c1ccc(Nc2nc(N3CCNCC3)nc3ccccc23)cc1`, for which the inhibition at D(2) dopamine receptor was 14%; at D(1A) dopamine receptor [1], 94.8%; in [2], above 90%; in [4], 84.3%; on D(3) dopamine receptor it was 22.5%. Also, affinity in test [3] was put at a Ki of 0.0421 µM.
Consider `OCCN1CCN(c2nc(NCc3ccccc3)c3ccccc3n2)CC1`, for which the inhibitory constant (Ki) entry at D(2) dopamine receptor is “Not Active”; in [3] it was 0.52 µM; in test [5], “Not Active”; on D(3) dopamine receptor (read-out: Ki) it was 1.44 µM; on D(1A) dopamine receptor [6], “Not Active”. Moreover, in [2], the inhibition was above 90%.
As to `CC(C)c1ccc(Nc2nc(Nc3ccc(C(C)C)cc3)c3ccccc3n2)cc1`, the Ki entry (at D(2) dopamine receptor; in test [5]; on D(3) dopamine receptor (hek293); at D(1A) dopamine receptor [6]) was “Not Active” throughout. In addition, the inhibition in test [2] was 5.91%.
On to `Fc1ccc(Nc2nc(N3CCOCC3)nc3ccccc23)cc1`, for which the inhibitory constant (Ki) entry was “Not Active” on D(2) dopamine receptor, 0.235 µM in test [3], “Not Active” in test [5] and “Not Active” on D(1A) dopamine receptor [6]. The inhibition is above 90% in test [2] and -0.57% on D(3) dopamine receptor.
Consider `OCCN1CCN(c2nc(Nc3ccc(Br)cc3)c3ccccc3n2)CC1`, for which the Ki result at D(2) dopamine receptor is “Not Active”; in [3], 0.092 µM; in [5], “Not Active”; on D(3) dopamine receptor (read-out: Ki) it was 0.571 µM; on D(1A) dopamine receptor [6] it was “Not Active”. Moreover, in [7], the EC50 result is “Not Active”. This compound also showed a half-maximal inhibitory concentration (IC50) in test [8] of 27.7 µM.
On to `Fc1ccccc1Nc1nc(N2CCNCC2)nc2ccccc12`, for which the inhibition constant (Ki) entry at D(2) dopamine receptor is “Not Active”; in [3] it was 0.07 µM; in [5], “Not Active”; at D(1A) dopamine receptor [6], “Not Active”. Besides, the inhibition was above 90% in test [2] and 22.5% on D(3) dopamine receptor. In addition, the EC50 entry in test [7] is listed as “Not Active”.
Turning to `OCCN1CCN(c2nc(Nc3ccc(I)cc3)c3ccccc3n2)CC1`, the inhibition in test [2] was above 90%. In addition, the inhibitory constant (Ki) in test [3] is 0.383 µM.
Take `COc1ccccc1Nc1nc(N2CCN(CCO)CC2)nc2ccccc12`: the inhibition constant Ki entry is “Not Active” at D(2) dopamine receptor, 0.146 µM in [3] and “Not Active” on D(1A) dopamine receptor [6]. Further, the inhibition is above 90% in test [2], 52% in test [4] and 0.9% at D(3) dopamine receptor.
In the case of `CC(C)c1ccc(Nc2nc(N(C)C)nc3ccccc23)cc1`, the Ki result (at D(2) dopamine receptor; in [5]; at D(3) dopamine receptor (hek293); on D(1A) dopamine receptor [6]) was “Not Active” throughout. Also, the inhibition in [2] was 75.1%.
In the case of `OCCN1CCN(c2nc(Nc3ccccc3F)c3ccccc3n2)CC1`, the Ki result at D(2) dopamine receptor was “Not Active”; in test [3], 0.0658 µM; in test [5] it was “Not Active”; at D(1A) dopamine receptor [6] it was “Not Active”. Besides, the values for the inhibition (in [2]; at D(3) dopamine receptor) were above 90% and 10.1%, respectively. For the same compound, the EC50 entry in [7] is “Not Active”. This compound also showed an IC50 in [8] of 1.37 µM.
Consider `OCCN1CCN(c2nc(Nc3ccc(F)cc3)c3ccccc3n2)CC1`, for which the Ki result at D(2) dopamine receptor is “Not Active”; in test [3], 0.12 µM; in test [5], “Not Active”; on D(1A) dopamine receptor [6] it was “Not Active”. Also, the EC50 entry in test [7] is given as “Not Active”. Further, the IC50 in [8] came to 21.3 µM. At D(3) dopamine receptor, the inhibition worked out at 49.3%.
As to `COc1ccc(Nc2nc(N3CCN(CCO)CC3)nc3ccccc23)c(OC)c1`, the inhibitory constant (Ki) entry on D(2) dopamine receptor is “Not Active”; in test [3], 0.594 µM; in [5], “Not Active”; at D(3) dopamine receptor (hek293), “Not Active”; at D(1A) dopamine receptor [6] it was “Not Active”. The inhibition in test [2] is above 90%.
As for `OCCN1CCN(c2nc(Nc3ccc(Cl)cc3)c3ccccc3n2)CC1`, the inhibition on D(2) dopamine receptor came out at 53%; at D(1A) dopamine receptor [1], 80.5%; in test [4], 53.8%; on D(3) dopamine receptor, 75.6%. Further, in test [7], the EC50 result is “Not Active”. In addition, the half-inhibitory concentration (IC50) in test [8] amounted to 7.43 µM. The compound also came in with a Ki in test [3] of 0.109 µM.
In the case of `Clc1ccc(Nc2nc(N3CCNCC3)nc3ccccc23)cc1`, the inhibition on D(2) dopamine receptor was found to be 71.4%; on D(1A) dopamine receptor [1] it was 83.9%; in test [4], 88.6%; on D(3) dopamine receptor, 78.8%. In test [7], the EC50 result is on record as “Not Active”. The compound further showed an IC50 in test [8] of 1.66 µM. In addition, the affinity in [3], expressed as Ki, was 0.014 µM.
For `COc1ccccc1Nc1nc(N2CCNCC2)nc2ccccc12`, the Ki entry at D(2) dopamine receptor is “Not Active”; in [3], 0.0458 µM; in test [5], “Not Active”; at D(1A) dopamine receptor [6], “Not Active”. For the same compound, the inhibition in test [2] was above 90%. The EC50 result in [7] is “Not Active”.
`Ic1ccc(Nc2nc(N3CCNCC3)nc3ccccc23)cc1`: the Ki result on D(2) dopamine receptor is “Not Active”; in test [3], 0.496 µM; at D(3) dopamine receptor (hek293), “Not Active”; on D(1A) dopamine receptor [6] it was “Not Active”. Moreover, the inhibition was above 90% in test [2] and 56.6% in test [4].
In the case of `CC(C)(C)[C@@]1(O)CCN2C[C@@H]3c4ccccc4CCc4cccc(c43)[C@H]2C1`, in [2], the inhibition was above 90%.
Take `OCCN1CCN(c2nc(Nc3cccc(O)c3)c3ccccc3n2)CC1`: the Ki entry on D(2) dopamine receptor is “Not Active”; in [3], 0.0834 µM; in test [5], “Not Active”; at D(1A) dopamine receptor [6], “Not Active”. Also, the inhibition was above 90% in [2] and 11.7% at D(3) dopamine receptor. Further, in test [7], the EC50 result is recorded as “Not Active”. The IC50 in test [8] was determined as 9.12 µM.
Regarding `Cc1ccc(Nc2nc(N3CCN(CCO)CC3)nc3ccccc23)c(C)c1`, the Ki entry on D(2) dopamine receptor was “Not Active”; in test [3], 0.268 µM; at D(1A) dopamine receptor [6] it was “Not Active”. The inhibition is above 90% in test [2], 81.2% in [4] and 39% at D(3) dopamine receptor.
In the case of `CC(C)c1ccc(Nc2nc(N3CCN(CCO)CC3)nc3ccccc23)cc1`, the Ki result at D(2) dopamine receptor is “Not Active”; in test [3], 0.149 µM; at D(3) dopamine receptor (read-out: Ki), 1.14 µM; on D(1A) dopamine receptor [6] it was “Not Active”. The inhibition in test [2] was above 90%; in [4], 42.3%.
Consider `Clc1ccc(Nc2nc(N3CCOCC3)nc3ccccc23)cc1`, for which the inhibition was -9.36% at D(1A) dopamine receptor [1], 45.3% in test [2] and 16.7% in [4].
On to `Fc1ccccc1Nc1nc(N2CCOCC2)nc2ccccc12`, for which the inhibitory constant (Ki) entry on D(2) dopamine receptor is “Not Active”; in test [3], 0.184 µM; in test [5], “Not Active”; on D(1A) dopamine receptor [6], “Not Active”. Further, in [2], the inhibition is above 90%.
For `COc1ccc(Nc2nc(N3CCN(CCO)CC3)nc3ccccc23)cc1`, the inhibition in test [2] is above 90%. Also, in test [3], affinity was put at a Ki of 1.36 µM.
